Test results reported in ChEMBL document CHEMBL1121917, “Structure--activity relationships in a broad-spectrum anthelmintic series. Acid chloride phenylhydrazones. 1. Aryl substitutions and chloride variations” (1981).

What was measured:
[1] = species on record: Canis familiaris; test: Percent reduction in Uncinaria eggs per gram, after treatment with 200 mg/dog dose of compound in a single treatment; type: functional, Canis lupus familiaris, Egg
Outline: (§1)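 Dogs naturally infected with Toxascaris leonina were experimentally infected with mixed Ancylostoma caninum and Uncinaria stenocephala larvae. Finely ground compound was given orally in gelatin capsules. Three egg count determinations were made before and three after treatment in each experiment.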

[2] = species on record: Canis familiaris; test: Percent reduction in Ancylostoma eggs per gram, after oral treatment of 175 mg/dog dose of compound in a single treatment; type: functional, Canis lupus familiaris, Egg
Outline: (§2)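 Dogs naturally infected with Toxascaris leonina were experimentally infected with mixed Ancylostoma caninum and Uncinaria stenocephala larvae. Finely ground compound was given orally in gelatin capsules. Fecal egg counts were taken three times before and three times after treatment, and activity was taken as the fall in egg counts.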

[3] = species on record: Canis familiaris; test: Percent reduction in Ancylostoma eggs per gram, after treatment with 200 mg/dog dose of compound in a single treatment; type: functional, Canis lupus familiaris, Egg; outline: as §2
[4] = species on record: Canis familiaris; test: Percent reduction in Toxascaris eggs per gram, after treatment with 200 mg/dog dose of compound in a single treatment; type: functional, Canis lupus familiaris, Egg; outline: as §1
[5] = species on record: Mus musculus; test: Percent clearance of Nematospiroides dubius from mouse after oral treatment of 1.87 mg/mouse/day; type: functional
Outline: (§3)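 Mice naturally carrying Syphacia obvelata were experimentally infected with Nematospiroides dubius and Hymenolepis nana, then grouped after a 2-week prepatency. Finely ground compound was suspended in aqueous 0.10% carboxymethylcellulose, 0.04% polysorbate 80 and 0.0042% polyparaben, and 0.1 mL was given orally by cannula once daily for 4 days to five mice. Necropsy followed 2 days later, scoring presence or absence of each parasite. Control clearance was subtracted from the treated clearance.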

[6] = species on record: Mus musculus; test: Percent clearance of Syphacaia obvelata from mouse after oral treatment of 1.87 mg/mouse/day; type: functional; outline: as §3
[7] = test system: Ovis aries; test: Percent reduction in Trichostrongylus eggs per gram, after treatment with 250 mg/kg dose of compound perorally in sheep; type: functional, Egg; conditions: route oral
[8] = test system: Ovis aries; test: Percent reduction in Trichostrongylus eggs per gram, after treatment with 325 mg/kg dose of compound perorally in sheep; type: functional, Egg; conditions: route oral
[9] = test system: Ovis aries; test: Percent reduction in Trichostrongylus eggs per gram, after treatment with 400 mg/kg dose of compound perorally in sheep; type: functional, Egg; conditions: route oral
Outline: (§4)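 Naturally parasitized lambs, dosed orally either with a suspension by stomach tube or with finely ground compound in gelatin capsules by balling gun. Activity was scored by the clinical test method, meaning a significant fall in helminth egg counts after treatment.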

[10] = test system: Ovis aries; test: Percent reduction in Trichostrongylus eggs per gram, after treatment with 450 mg/kg dose of compound perorally in sheep; type: functional, Egg; conditions: route oral; outline: as §4
[11] = test system: Ovis aries; test: Percent reduction in Trichuris eggs per gram, after treatment with 325 mg/kg dose of compound perorally in sheep; type: functional, Egg; conditions: route oral
[12] = test system: Ovis aries; test: Percent reduction in Trichuris eggs per gram, after treatment with 400 mg/kg dose of compound perorally in sheep; type: functional, Egg; conditions: route oral; outline: as §4
[13] = test system: Ovis aries; test: Percent reduction in Strongyloides eggs per gram, after treatment with 450 mg/kg dose of compound perorally in sheep; type: functional, Egg; conditions: route oral; outline: as §4
[14] = test system: Ovis aries; test: Percent reduction in Haemonchus eggs per gram, after treatment with 250 mg/kg dose of compound perorally in sheep; type: functional, Egg; conditions: route oral
Outline: (§5)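 Naturally parasitized lambs were dosed orally at the stated mg/kg. Dosing was either as a suspension of finely ground compound by stomach tube, or as ground compound weighed into gelatin capsules and given by balling gun. Activity was scored by the clinical test method: the decrease in posttreatment helminth eggs per gram.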

[15] = test system: Ovis aries; test: Percent reduction in Haemonchus eggs per gram, after treatment with 325 mg/kg dose of compound perorally in sheep; type: functional, Egg; conditions: route oral; outline: as §5
[16] = test system: Ovis aries; test: Percent reduction in Nematodirus eggs per gram, after treatment with 250 mg/kg dose of compound perorally in sheep; type: functional, Egg; conditions: route oral; outline: as §5
[17] = test system: Ovis aries; test: Percent reduction in Nematodirus eggs per gram, after treatment with 450 mg/kg dose of compound perorally in sheep; type: functional, Egg; conditions: route oral; outline: as §5
[18] = test system: Ovis aries; test: Percent reduction in Strongyloides eggs per gram, after treatment with 250 mg/kg dose of compound perorally in sheep; type: functional, Egg; conditions: route oral; outline: as §4
[19] = test system: Ovis aries; test: Percent reduction in Haemonchus eggs per gram, after treatment with 450 mg/kg dose of compound perorally in sheep; type: functional, Egg; conditions: route oral; outline: as §5
[20] = test system: Ovis aries; test: Percent reduction in Moniezia eggs per gram, after treatment with 400 mg/kg dose of compound perorally in sheep; type: functional, Egg; conditions: route oral; outline: as §5
[21] = test system: Ovis aries; test: Percent reduction in Strongyloides eggs per gram, after treatment with 325 mg/kg dose of compound perorally in sheep; type: functional, Egg; conditions: route oral; outline: as §4
[22] = test system: Ovis aries; test: Percent reduction in Ostertagia eggs per gram, after treatment with 400 mg/kg dose of compound perorally in sheep; type: functional, Egg; conditions: route oral; outline: as §4
[23] = test system: Ovis aries; test: Percent reduction in Ostertagia eggs per gram, after treatment with 450 mg/kg dose of compound perorally in sheep; type: functional, Egg; conditions: route oral; outline: as §4
[24] = test system: Ovis aries; test: Percent reduction in Oesophagostomum eggs per gram, after treatment with 450 mg/kg dose of compound perorally in sheep; type: functional, Egg; conditions: route oral; outline: as §5
[25] = test system: Ovis aries; test: Percent reduction in Oesophagostomum eggs per gram, after treatment with 250 mg/kg dose of compound perorally in sheep; type: functional, Egg; conditions: route oral; outline: as §5
[26] = test system: Ovis aries; test: Percent reduction in Trichuris eggs per gram, after treatment with 250 mg/kg dose of compound perorally in sheep; type: functional, Egg; conditions: route oral; outline: as §4
[27] = test system: Ovis aries; test: Percent reduction in Ostertagia eggs per gram, after treatment with 325 mg/kg dose of compound perorally in sheep; type: functional, Egg; conditions: route oral; outline: as §4
[28] = test system: Ovis aries; test: Percent reduction in Cooperia eggs per gram, after treatment with 400 mg/kg dose of compound perorally in sheep; type: functional, Egg; conditions: route oral
Outline: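 Naturally parasitized lambs received compound orally, either as the aqueous suspension by stomach tube or as finely ground powder in gelatin capsules by balling gun. Activity was judged by the clinical test method, as a significant decrease in posttreatment helminth egg counts.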

[29] = test system: Ovis aries; test: Percent reduction in Ostertagia eggs per gram, after treatment with 250 mg/kg dose of compound perorally in sheep; type: functional, Egg; conditions: route oral; outline: as §4
[30] = species on record: Canis familiaris; test: Percent reduction in Uncinaria eggs per gram, after oral treatment of 175 mg/dog dose of compound in a single treatment; type: functional, Canis lupus familiaris, Egg
[31] = test system: Ovis aries; test: Percent reduction in Trichuris eggs per gram, after treatment with 450 mg/kg dose of compound perorally in sheep; type: functional, Egg; conditions: route oral; outline: as §4
[32] = test system: Ovis aries; test: Percent reduction in Haemonchus eggs per gram, after treatment with 400 mg/kg dose of compound perorally in sheep; type: functional, Egg; conditions: route oral; outline: as §5
[33] = species on record: Mus musculus; test: Percent clearance of Nematospiroides dubius from mouse after oral treatment of 7.55 mg/mouse/day; type: functional; outline: as §3
[34] = species on record: Mus musculus; test: Percent clearance of Hymenolepis nana from mouse after oral treatment of 7.5 mg/mouse/day; type: functional; outline: as §3
[35] = species on record: Mus musculus; test: Percent clearance of Nematospiroides dubius from mouse after oral treatment of 0.57 mg/mouse/day; type: functional; outline: as §3
[36] = species on record: Mus musculus; test: Percent clearance of Syphacaia obvelata from mouse after oral treatment of 0.57 mg/mouse/day; type: functional; outline: as §3
[37] = species on record: Canis familiaris; test: Percent reduction in Uncinaria eggs per gram, after oral treatment of 100 mg/dog dose of compound in a single treatment; type: functional, Canis lupus familiaris, Egg; outline: as §1
[38] = species on record: Canis familiaris; test: Percent reduction in Uncinaria eggs per gram, after oral treatment of 200 mg/dog dose of compound in a single treatment; type: functional, Canis lupus familiaris, Egg; outline: as §1
[39] = species on record: Canis familiaris; test: Percent reduction in Toxascaris eggs per gram, after oral treatment of 100 mg/dog dose of compound in a single treatment; type: functional, Canis lupus familiaris, Egg; outline: as §1
[40] = species on record: Canis familiaris; test: Percent reduction in Toxascaris eggs per gram, after oral treatment of 200 mg/dog dose of compound in a single treatment; type: functional, Canis lupus familiaris, Egg; outline: as §1

With `Cl/C(=N\Nc1c(Cl)cc(Cl)cc1Cl)c1ccccc1` the Reduction [1] was 59%, the Reduction [2] was 31% and the Reduction [3] was 87%. For the same compound, the Reduction [4] was 67%, the Parasite_Clearance [5] was 80% and the Parasite_Clearance [6] was 20%. For the same compound, the Reduction [7] was 98%, the Reduction [8] was 33% and the Reduction [9] was 77%. The Reduction [10] was 100%, the Reduction [11] was 0% and the Reduction [12] was 14%. It also gave a Reduction [13] of 100%, a Reduction [14] of 98% and a Reduction [15] of 99%. The Reduction [16] was 82%, the Reduction [17] was 63% and the Reduction [18] was 95%. It also gave a Reduction [19] of 94%, a Reduction [20] of 100% and a Reduction [21] of 79%. The Reduction [22] was 100%, the Reduction [23] was 100% and the Reduction [24] was 0%. The Reduction [25] was 95%, the Reduction [26] was 63% and the Reduction [27] was 98%. For the same compound, the Reduction [28] was 100%, the Reduction [29] was 100% and the Reduction [30] was 26%. The Reduction [31] was 29% and the Reduction [32] was 85%.
`O=[N+]([O-])c1ccc(/C(Cl)=N/Nc2ccccc2)cc1` was tested, and the Parasite_Clearance [33] was 0% and the Parasite_Clearance [34] was 0%.
Work on `Cl/C(=N\Nc1ccccc1)c1cc(Cl)cc(Cl)c1` yielded a Parasite_Clearance [35] of 0% and a Parasite_Clearance [36] of 25%.
Work on `Cl/C(=N\Nc1ccccc1)c1ccc(I)cc1` yielded a Reduction [37] of 41%, a Reduction [38] of 63% and a Reduction [39] of 0%. It also gave a Reduction [40] of 100%, a Parasite_Clearance [5] of 80% and a Parasite_Clearance [6] of 100%.
